Here are results for 8 compounds from ChEMBL document CHEMBL3286252, “Synthesis, biological evaluation and structure-activity relationship of new GABA uptake inhibitors, derivatives of 4-aminobutanamides” (Eur J Med Chem, 2014).

Molecules are shown by their SMILES. pIC50, pKi: −log10 of the molar value. Calls of active or inactive are those of the source.

Data set [1] is described as follows: Retardation factor of the compound using hexane/ethanol/TEA at ratio of 7:2:1 as solvent system by thin layer chromatography. The format is physicochemical.
The target in the next data set is T1, GABA transporter 4 (Mus musculus, UniProt P31650).
T1 sequence (P31650 whole entry): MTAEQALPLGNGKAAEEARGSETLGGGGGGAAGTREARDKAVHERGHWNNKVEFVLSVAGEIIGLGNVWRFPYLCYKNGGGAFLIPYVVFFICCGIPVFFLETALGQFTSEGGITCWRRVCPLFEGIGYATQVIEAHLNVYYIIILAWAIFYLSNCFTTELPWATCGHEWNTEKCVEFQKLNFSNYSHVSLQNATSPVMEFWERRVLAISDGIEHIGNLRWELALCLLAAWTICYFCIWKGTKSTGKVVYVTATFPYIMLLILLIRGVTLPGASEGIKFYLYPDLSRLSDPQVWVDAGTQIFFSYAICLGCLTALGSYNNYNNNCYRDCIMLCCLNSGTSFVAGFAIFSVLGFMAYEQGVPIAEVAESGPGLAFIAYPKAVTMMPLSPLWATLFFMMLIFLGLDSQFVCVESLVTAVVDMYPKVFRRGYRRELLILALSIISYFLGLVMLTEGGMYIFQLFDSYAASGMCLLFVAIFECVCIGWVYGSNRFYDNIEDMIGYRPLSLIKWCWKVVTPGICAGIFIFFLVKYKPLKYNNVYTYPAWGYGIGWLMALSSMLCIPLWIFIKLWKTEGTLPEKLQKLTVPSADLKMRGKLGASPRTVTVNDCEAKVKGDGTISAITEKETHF
Kind of data set: Inhibition of mouse GAT4 expressed in HEK293 cells assessed as decrease in [3H]GABA uptake. The format is cell-based.

The target of data set [2] is T2, Sodium- and chloride-dependent GABA transporter 1 (Mus musculus, UniProt P31648). As to the kind of experiment: Inhibition of mouse GAT1 expressed in HEK293 cells assessed as decrease in [3H]GABA uptake. The format is cell-based.
A further data set concerns the target T3, GABA transporter 3 (Mus musculus, UniProt P31649).
T3 sequence (P31649 whole entry): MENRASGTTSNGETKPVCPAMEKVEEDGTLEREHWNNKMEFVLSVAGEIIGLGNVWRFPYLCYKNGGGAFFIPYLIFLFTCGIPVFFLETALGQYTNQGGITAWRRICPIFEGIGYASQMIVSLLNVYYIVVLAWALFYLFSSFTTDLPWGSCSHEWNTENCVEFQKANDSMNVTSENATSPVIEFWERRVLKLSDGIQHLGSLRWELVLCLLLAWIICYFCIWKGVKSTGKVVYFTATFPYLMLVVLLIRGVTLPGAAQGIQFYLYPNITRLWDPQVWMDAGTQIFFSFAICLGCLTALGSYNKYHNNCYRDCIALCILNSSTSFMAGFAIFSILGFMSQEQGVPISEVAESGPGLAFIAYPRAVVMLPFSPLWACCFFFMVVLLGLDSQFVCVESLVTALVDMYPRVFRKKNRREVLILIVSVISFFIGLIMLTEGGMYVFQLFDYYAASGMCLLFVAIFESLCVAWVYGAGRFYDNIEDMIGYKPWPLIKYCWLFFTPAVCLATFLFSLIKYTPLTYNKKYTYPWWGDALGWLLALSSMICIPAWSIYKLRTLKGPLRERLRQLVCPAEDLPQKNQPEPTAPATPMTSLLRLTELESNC
Kind of data set: Inhibition of mouse GAT3 expressed in HEK293 cells assessed as decrease in [3H]GABA uptake. Type of data set: cell-based.

In data set [3] the target is Sodium- and chloride-dependent GABA transporter 1 (Mus musculus) (UniProt P31648). As to the kind of experiment: Displacement of NO711 from mouse GAT1 expressed in HEK293 cells assessed as NO711 binding at 100 uM by LC-MS/MS analysis. The format is cell-based.
Another data set has as its target T4, GABA transporter 2 (Mus musculus, UniProt P31651).
T4 sequence (P31651 whole entry): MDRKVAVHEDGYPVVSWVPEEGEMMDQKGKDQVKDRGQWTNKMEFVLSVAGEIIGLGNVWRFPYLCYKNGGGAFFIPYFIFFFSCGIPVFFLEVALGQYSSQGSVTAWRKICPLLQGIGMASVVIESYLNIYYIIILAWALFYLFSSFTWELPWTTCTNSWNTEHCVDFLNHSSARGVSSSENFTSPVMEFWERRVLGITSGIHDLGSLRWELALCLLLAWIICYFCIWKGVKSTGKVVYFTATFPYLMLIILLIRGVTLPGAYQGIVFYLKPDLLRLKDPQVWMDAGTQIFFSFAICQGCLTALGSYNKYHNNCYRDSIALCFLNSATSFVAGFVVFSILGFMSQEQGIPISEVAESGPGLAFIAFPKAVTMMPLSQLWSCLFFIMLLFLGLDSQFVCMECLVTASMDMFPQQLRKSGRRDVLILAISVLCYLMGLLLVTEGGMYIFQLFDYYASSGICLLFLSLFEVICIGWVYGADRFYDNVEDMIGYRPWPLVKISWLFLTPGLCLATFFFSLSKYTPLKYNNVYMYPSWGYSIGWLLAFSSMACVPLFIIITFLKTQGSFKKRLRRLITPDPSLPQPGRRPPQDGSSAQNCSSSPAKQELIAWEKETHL
Kind of data set: (§1) Inhibition of mouse GAT2 expressed in HEK293 cells assessed as decrease in [3H]GABA uptake. The format is cell-based.

In data set [4] the target is T2, Sodium- and chloride-dependent GABA transporter 1. As to the kind of experiment: Displacement of NO711 from mouse GAT1 expressed in HEK293 cells by LC-MS/MS analysis. The format is cell-based.
For data set [5], the system named is Mus musculus. As to the kind of experiment: Anticonvulsant activity against pentylenetetrazole-induced seizure in albino Swiss (CD-1) mouse assessed as delay in onset of seizures at 100 mg/kg, ip administered 60 mins prior to PTZ challenge. Type of data set: functional. Conditions: route intraperitoneal. Summed up:
(§2)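 Male CD-1 mice, 18–22 g, given compound or vehicle i.p. 60 min before PTZ 100 mg/kg s.c. Each mouse observed alone for 30 min for clonic seizures: whole-body clonus over 3 s with loss of righting reflex. Read-outs: latency to first clonus, number of seizure episodes, and deaths within 30 min. Groups of 7–10 mice, compared with vehicle.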

Data set [6] concerns Mus musculus. As to the kind of experiment: Anticonvulsant activity against pentylenetetrazole-induced seizure in albino Swiss (CD-1) mouse assessed as decrease in seizure episodes at 100 mg/kg, ip administered 60 mins prior to PTZ challenge. Conditions: route intraperitoneal. Type of data set: functional. Summed up: as §2
Data set [7] concerns Mus musculus. As to the kind of experiment: Anticonvulsant activity against pentylenetetrazole-induced seizure in albino Swiss (CD-1) mouse assessed as decrease in mortality rate at 100 mg/kg, ip administered 60 mins prior to PTZ challenge. The format is functional. Conditions: route intraperitoneal. A digest of the protocol: as §2
Data set [8] can be described thus: Retardation factor of the compound using 25%NH3/MeOH/DCM/PE at ratio of 45:225:600:90 as solvent system by thin layer chromatography. The format is physicochemical.
The test system of data set [9] is Mus musculus. Kind of data set: Antinociceptive activity in ip dosed albino Swiss (CD-1) mouse measured after 60 mins by hot plate test. Type of data set: functional, organism-based. A general note: In hot-plate and tail-flick tests a longer latency is read as antinociception.
For data set [10], the system named is Mus musculus. As to the kind of experiment: Antidepressant-like activity in albino Swiss (CD-1) mouse assessed as reduction in immobility time at 30 mg/kg, ip by forced swim test. Conditions: route intraperitoneal. Type of data set: functional. A digest of the protocol:
(§3)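 Compound or vehicle was given i.p. 60 min before the test. Each mouse was placed for 6 min in a glass cylinder (25 cm high, 10 cm diameter) holding 10 cm of water at 23–25 C. Immobility, meaning passive floating, was timed over the final 4 min. 7–8 mice per group; ANOVA with Dunnett's test.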

The test system of data set [11] is Mus musculus. Kind of data set: Anticonvulsant activity in albino Swiss (CD-1) mouse assessed as current intensity required to induce 50% tonic hind limb extensions at 100 mg/kg, ip after 60 mins by electroconvulsive threshold test (reference value: 6.61 mA). Type of data set: functional, Hindlimb. Conditions: route intraperitoneal.
For data set [12], the system named is Mus musculus. Kind of data set: Anticonvulsant activity against pilocarpine-induced seizure in albino Swiss (CD-1) mouse assessed as prolongation of latency time to seizures at 100 mg/kg, ip administered 60 mins before pilocarpine challenge. The format is functional. The conditions noted are these: route intraperitoneal. A digest of the protocol: (§4)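 CD-1 mice received compound or vehicle (1% Tween 80) i.p. 60 min before pilocarpine 400 mg/kg i.p. Scopolamine butylbromide 1 mg/kg i.p. was given 45 min before pilocarpine. 7–8 mice per group; Student's t-test versus vehicle; mean ± SEM.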

Data set [13] deals with Mus musculus. As to the kind of experiment: Anticonvulsant activity against pilocarpine-induced seizure in albino Swiss (CD-1) mouse assessed as prolongation of latency time to death at 200 mg/kg, ip administered 60 mins before pilocarpine challenge. Type of data set: functional. The conditions noted are these: route intraperitoneal. Summed up: (§5)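 Male CD-1 mice dosed i.p. with compound or vehicle (1% Tween 80). Scopolamine butylbromide 1 mg/kg i.p. given 45 min before pilocarpine; pilocarpine 400 mg/kg i.p. given 60 min after compound. Observed 1 h. Latency to tonic-clonic seizure and latency to death recorded, cut-off 60 min. 7–8 mice per group, mean ± SEM, Student's t-test against vehicle.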

The subject of data set [14] is Mus musculus. Kind of data set: Antidepressant-like activity in albino Swiss (CD-1) mouse assessed as reduction in immobility time at 15 mg/kg, ip by forced swim test. The format is functional. Conditions: route intraperitoneal. A digest of the protocol:
as §3

The target in data set [15] is T5, GABA transporter 2 (Mus musculus) (UniProt P31651).
T5 sequence (whole entry): T4 sequence (P31651 whole entry)
The data set is described as §1. Type of data set: cell-based. Conditions: concentration not given here.

In data set [16] the test system is Mus musculus. Kind of data set: Anticonvulsant activity against pilocarpine-induced seizure in albino Swiss (CD-1) mouse assessed as prolongation of latency time to death at 100 mg/kg, ip administered 60 mins before pilocarpine challenge. The format is functional. The conditions noted are these: route intraperitoneal. Summed up: as §5
Data set [17] concerns Mus musculus. As to the kind of experiment: Anticonvulsant activity against pilocarpine-induced seizure in albino Swiss (CD-1) mouse assessed as prolongation of latency time to seizures at 200 mg/kg, ip administered 60 mins before pilocarpine challenge. The format is functional. Conditions: route intraperitoneal. Summed up: as §4

Regarding `NCCC(NCCC=C(c1ccccc1)c1ccccc1)C(=O)NCc1ccccc1Cl` (stereo not drawn), the Rf in data set [1] is listed as 0.15. Besides, the pIC50 is 4.99 at GABA transporter 4, 4.80 in data set [2], 4.62 on GABA transporter 3 and 5.16 on GABA transporter 2. Further, the Activity in data set [3] worked out at 53%.

Take `CN(CCCC(c1ccccc1)c1ccccc1)C(CCN)C(=O)NCc1ccccc1` (stereo not drawn): the Rf in [1] is given as 0.12. In addition, the negative-log IC50 (pIC50) was 4.59 on GABA transporter 4, 4.65 in data set [2], 4.53 at GABA transporter 3 and 5.02 at GABA transporter 2. This compound also showed a negative-log Ki (pKi) in data set [4] of 4.51.

Turning to `CCC1(C)CC(=O)NC1=O` (stereo not drawn) [ETHOSUXIMIDE], the Activity with Mus musculus [5] came to 120%. Besides, the inhibition in vivo at 100 mg/kg in the data set with Mus musculus [6] is 64%; in the data set with Mus musculus [7] it was 75%.

As for `CN(CCCC(c1ccccc1)c1ccccc1)C(CCN)C(=O)NCc1ccc(F)cc1` (stereo not drawn), the Rf in data set [1] is 0.22. Also, the negative-log IC50 (pIC50) on GABA transporter 4 is 4.87; in [2], 4.78; on GABA transporter 3, 4.57; at GABA transporter 2, 4.94. This compound also had a pKi in data set [4] of 4.67.

Take `NCCC(NCCC=C(c1ccccc1)c1ccccc1)C(=O)NCc1ccccc1` (stereo not drawn): the Rf in [1] is reported as 0.16. The negative-log IC50 (pIC50) on GABA transporter 4 is 4.59; in [2], 4.51; on GABA transporter 3, 4.48; at GABA transporter 2 it was 5.10. In data set [4], the pKi is 4.76.

With `NCCC(C(=O)NCc1ccccc1)N1CCN(C(c2ccccc2)c2ccccc2)CC1` (stereo not drawn), in data set [8], the Rf worked out at 0.15. Further, the negative-log IC50 (pIC50) at GABA transporter 4 was 4.23; in data set [2], 4.35; at GABA transporter 3, 4.57; at GABA transporter 2 it was 4.42. Besides, the Activity in data set [3] worked out at 83%.

For `COc1ccc(C(OCCN2CCC[C@H](C(=O)O)C2)(c2ccc(OC)cc2)c2ccc(OC)cc2)cc1`, in the data set with Mus musculus [9], the result was inactive. Further, in the data set on Mus musculus [10], the inhibition in vivo at 30 mg/kg amounted to 19.9%. Moreover, in the data set with Mus musculus [11], the CS50 turned out to be 7.95 mA. The Activity in the data set with Mus musculus [12] is on record as 158%; with Mus musculus [13], 202.7%; with Mus musculus [16] it was 243.8%; with Mus musculus [17], 258.9%. Besides, in the data set with Mus musculus [14], the inhibition in vivo at 15 mg/kg is 12.1%. The inhibition in data set [15] came to 56%.

On to `NCCC(NCCC=C(c1ccccc1)c1ccccc1)C(=O)NCc1ccc(Cl)cc1` (stereo not drawn), for which the Rf in data set [1] worked out at 0.14. For the same compound, the pIC50 on GABA transporter 4 is 4.93; in data set [2], 4.78; on GABA transporter 3 it was 4.75; on GABA transporter 2 it was 5.02. In [4], this compound gave a pKi of 4.79.

As usually defined, the pIC50 is the IC50 on a negative log10 scale, so that one unit is a factor of ten. The pKi is the Ki on a negative log10 scale, so that one unit is a factor of ten. In general, inhibition in vivo refers to how much of the control response was suppressed. One may read the inhibition as the percentage by which the read-out fell short of the control.
